tim10-1 inh – inhibits growth of tim10-1 mutant yeast | S. cerevisiae tim10-1 ts strain growth, BacTiter-Glo, 24 h | inhibition, % at 20 µM | 2.2% of 330,000 active;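 active = inhibition of at least 40%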;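 note: mutant grown at 25 °C; 0% = DMSO wells with yeast and 100% = wells holding no yeast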
TIM10 inh – growth inhibitors of TIM10 yeast strain; S. cerevisiae TIM10 strain growth, BacTiter-Glo luminescence, 24 h; inhibition, % at 10 µM; 1.4% of 330,000 active; AID 463195;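 active = inhibition of 40% or more at the single tested concentration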;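 note: wild-type TIM10 isogenic control strain grown at permissive 25 °C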
UPR CHOP act – activators of apoptotic arm of unfolded protein response (CHOP). activation, % at 10 µM. CHO-CHOP luciferase reporter, UPR activation, luminescence; percent of tunicamycin response over DMSO baseline. 0.34% of 330,000 active;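 active = at 10 µM dose, activation of 40% or more, normalized to positive control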;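 note: 100% = tunicamycin at 10 µg/mL and 0% = DMSO alone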
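Dosing – one dose, 10 µM in 0.5% DMSO · System – CHO-CHOP cells, stable luciferase reporter of PERK-eIF2a-CHOP signalling · Input – 500 cells/well · Control set – tunicamycin 10 µg/mL final as positive, DMSO-only wells as negative · Timing – 6 h compound treatment, 37 °C · Measure – % activation vs tunicamycin · Technique – luminescence read with Steady-Glo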
XBP1 UPR activ – adaptive UPR (XBP1) activation; CHO-XBP1 luciferase reporter, IRE1-XBP1 UPR activation, luminescence; percent of tunicamycin response, DMSO as zero; activation, % at 20 µM; 0.33% of 330,000 active;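 active = versus positive control, 20 µM dose yields 30% or more activation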;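 note: 100% = tunicamycin at 10 µg/mL and 0% = DMSO only wells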
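Test system: CHO-XBP1 luciferase reporter cells | Buffer or medium: Serum-containing F12 medium, 10% FBS | Schedule: 6 h compound exposure at 37 °C, 5% CO2 | Detection: Steady-Glo luciferase glow luminescence, 10 min after reagent addition | Read-out basis: Activation, % of tunicamycin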
tim23-1 inh – growth inhibitors of tim23-1 mutant yeast; S. cerevisiae tim23-1 growth, BacTiter-Glo luminescence, 24 h; inhibition, % at 20 µM; 1.3% of 330,000 active; AID 463212;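 active = growth inhibition of the mutant yeast at or above 50%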;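 note: temperature-sensitive mutant grown at 25 °C; plate controls were DMSO-treated mutant yeast for no effect and medium wells lacking yeast for full effect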
tim10 confirm – confirmation of TIM10 yeast growth inhibitors. inhibition, % at 10 µM. S. cerevisiae tim10 strain growth, BacTiter-Glo luminescence, 24 h. 63% of 4,600 active. AID 463215. shares compounds with TIM10 inh;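 active = inhibition of yeast growth at or above a set limit in either of two replicates at 10 µM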;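 note: this counterscreen used the strain with wild-type TIM10; 0% = yeast with DMSO and 100% = medium wells lacking yeast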
The depositor's hits bear a star; / = not tested or not shown. Most compounds without a hit are left out; they make up all but 3.9% or so of the library.

SMILES	tim10-1 inh	TIM10 inh	UPR CHOP act	XBP1 UPR activ	tim23-1 inh	tim10 confirm
CCCCc1ccc(-n2c(Cc3cccs3)n[nH]c2=S)cc1	37	52*	0	5	47	36*
CCNC(=S)N=Nc1c(O)[nH]c2ccc(C(C)C)cc12	32	41*	1	1	35	-20
CC(C)COc1cc(=O)[nH]c(SCC(C)C)n1	36	45*	0	1	9	39*
COC(=O)c1cc(=O)n(Cc2ccc(OC)c(OC)c2)c(=Nc2ccc(F)cc2)s1	16	1	22	12	16	/
O=C(N/N=C/c1ccc([N+](=O)[O-])o1)c1sc2ccccc2c1Cl	25	69*	-1	-1	47	65*
O=C1C2C3C=CC(CC3)C2C(=O)N1/N=C/c1ccc(O)cc1 (centres undefined)	11	18	0	-1	21	/
CCCC(=O)NC(c1ccc(OC)cc1)c1ccc2cccnc2c1O (centres undefined)	34	21	3	4	21	/
CC(NC(=O)Nc1cccc(Cl)c1)C(c1cccs1)N1CCCC1 (centres undefined)	4	4	-2	1	-1	/
CCOc1cc(/C=N/O)ccc1OCc1ccc([N+](=O)[O-])cc1	4	-20	5	4	18	/
FC(F)(F)c1cc(C(F)(F)F)c2ccc(N3CCN(c4ccc(Cl)cc4)CC3)nc2n1	18	-29	0	-1	-36	/
O=C(Nc1ccnn1C1CCN(CCCc2ccccc2)CC1)c1ccccc1Cl	2	0	0	-5	-14	/
COc1ccc(-c2csc3nc(C(C)(C)C)oc(=O)c23)cc1OC	38	29	0	-1	38	/
Cc1ccc(NC(=O)C2CCN(S(=O)(=O)c3ccc(N4CCCC4=O)cc3)CC2)cc1Cl	-1	-7	6	-4	3	/
CC(C)(C)n1nnnc1C(c1cccc(C#N)c1)N1CCCc2ccccc21 (centres undefined)	36	43*	2	-4	37	25
CC1CCN(C(=S)c2cn(Cc3ccc(F)cc3)c3ccccc23)CC1	36	55*	-1	-4	27	38*
N#C/C(=C\c1ccc([N+](=O)[O-])o1)c1nc2ccccc2[nH]1	28	59*	-8	-6	-144	66*
Cc1ccc(S(=O)(=O)N2CCN(C(=O)CN3C(=O)CNC3=O)CC2)cc1	-5	3	1	-2	4	/
COc1ccc(CCNC(=S)NC(=O)c2ccccc2)cc1C	23	45*	1	4	31	50*
Cc1ccc2nc(-c3cccc(S(=O)(=O)N4CCCC4)c3)cn2c1	-7	8	4	0	26	/
O=C1NC(=S)S/C1=C\c1coc2ccccc2c1=O	13	44*	1	3	28	25
Cc1nc2c3ccccc3n(Cc3ccccc3F)c2s1	35	28	0	2	17	/
Cc1cc(O)cc(=O)n1Cc1ccccc1	4	13	-2	-1	9	/
CCC(Sc1nc(N)cc(=O)[nH]1)C(=O)Nc1cc(C)on1 (centres undefined)	-2	-9	0	-1	0	/
O=C1Nc2cc3c(cc2C1=O)sc1ccccc13	22	50*	0	1	0	68*
CCN(CC)S(=O)(=O)c1ccc(NC(=O)C2COc3ccccc3O2)cc1 (centres undefined)	39	40*	0	1	36	35*
O=C(Cn1ccc2ccccc2c1=O)N1CCN(c2cccc(Cl)c2)CC1	-40	54*	1	-1	-14	-38
O=C(COc1cccc(NC(=O)c2cccc([N+](=O)[O-])c2)c1)c1ccc(Br)cc1	29	42*	2	-4	29	31*

Bioassay records from PubChem.
